# From ChEMBL document CHEMBL5532690, “Antitubercular activity of 2-mercaptobenzothiazole derivatives targeting Mycobacterium tuberculosis type II NADH dehydrogenase” (RSC Med Chem, 2024)
# How the values were obtained:
# [1] = tested on: Mycobacterium tuberculosis variant bovis; experiment: Antitubercular activity against Mycobacterium bovis BCG assessed as inhibition of intracellular ATP synthesis incubated for 24 hrs by BacTiter-Glo microbial cell viability assay; format: functional, organism-based
# Outline: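 Mid-log cultures were adjusted to OD600 0.05 and exposed to compounds at 37 °C for 24 h. BacTiter-Glo reagent was then added for 12 min and luminescence was read. H37Ra and BCG were grown in 7H9 with glycerol, Tween 80 and ADS. mc2 6230 was grown with tyloxapol plus methionine, leucine, arginine and pantothenate. Values are the mean of triplicates.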
# [2] = tested on: Mycobacterium tuberculosis variant bovis; experiment: Antitubercular activity against Mycobacterium bovis BCG measured after 10 days by liquid broth microdilution assay; format: functional; settings: 240 h, time 10 day
# Outline: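 Broth microdilution in 7H9 with 0.2% glycerol, 0.05% Tween 80 and 10% ADS. Mid-log cultures (OD600 0.4–0.6) were diluted to OD600 0.005 (1.0 × 10^6 CFU ml−1) and added to two-fold serial compound dilutions. Plates were incubated at 37 °C for 10 days and read visually. MIC was the lowest concentration with no turbidity.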
smiles,measurement,setting,value
O=C(CSc1nc2ccccc2c(=O)[nH]1)NC1CCCCC1,IC50,[1],4.99 µg/mL
same,MIC90,[2],1 µg/mL
O=C(CSc1nc2c(ccc3ccccc32)s1)NC1CCCCC1,IC50,[1],38 µg/mL
same,MIC90,[2],64 µg/mL
O=C(CSc1nc2c(Br)cc(C(F)(F)F)cc2s1)NC1CCCCC1,IC50,[1],39.8 µg/mL
same,MIC90,[2],64 µg/mL
O=C(CSc1nc2c(Br)cc(F)cc2s1)NC1CCCCC1,IC50,[1],13.5 µg/mL
same,MIC90,[2],4 µg/mL
O=C(CSc1nc2c(Br)cc(OC(F)(F)F)cc2s1)NC1CCCCC1,IC50,[1],40.8 µg/mL
same,MIC90,[2],128 µg/mL
Cc1cc(C)c2nc(SCC(=O)NC3CCCCC3)sc2c1,IC50,[1],13.4 µg/mL
same,MIC90,[2],4 µg/mL
O=C(CSc1nc2ccc(F)cc2s1)NC1CCCCC1,IC50,[1],19.7 µg/mL
same,MIC90,[2],8 µg/mL
CC(C)c1ccc2nc(SCC(=O)NC3CCCCC3)sc2c1,IC50,[1],9.89 µg/mL
same,MIC90,[2],4 µg/mL
O=C(CSc1nc2ccccc2s1)NC1CCCCC1,IC50,[1],33.2 µg/mL
same,MIC90,[2],64 µg/mL
O=C(CSc1nc2ccc(OC(F)(F)F)cc2s1)NC1CCCCC1,IC50,[1],30.4 µg/mL
same,MIC90,[2],128 µg/mL
O=C(CSc1nc2ccc([N+](=O)[O-])cc2s1)NC1CCCCC1,IC50,[1],34.4 µg/mL
same,MIC90,[2],32 µg/mL
O=C(CSc1nc2ccc(Br)cc2s1)NC1CCCCC1,IC50,[1],31.8 µg/mL
same,MIC90,[2],128 µg/mL
O=C(CSc1nc2ccc(C(F)(F)F)cc2s1)NC1CCCCC1,IC50,[1],19.7 µg/mL
same,MIC90,[2],128 µg/mL
Cc1ccc2nc(SCC(=O)NC3CCCCC3)sc2c1,IC50,[1],14.4 µg/mL
same,MIC90,[2],16 µg/mL
O=C(CSc1nc2ccc(Cl)cc2s1)NC1CCCCC1,IC50,[1],32.9 µg/mL
same,MIC90,[2],64 µg/mL
CC(C)/N=c1\cc2n(-c3ccc(Cl)cc3)c3ccccc3nc-2cc1Nc1ccc(Cl)cc1 [CLOFAZIMINE],MIC90,[2],0.25 µg/mL
NNC(=O)c1ccncc1 [ISONIAZID],MIC90,[2],0.06 µg/mL
CO[C@H]1/C=C/O[C@@]2(C)Oc3c(C)c(O)c4c(O)c(c(/C=N/N5CCN(C)CC5)c(O)c4c3C2=O)NC(=O)/C(C)=C\C=C\[C@H](C)[C@H](O)[C@@H](C)[C@@H](O)[C@@H](C)[C@H](OC(C)=O)[C@@H]1C [RIFAMPIN],MIC90,[2],0.03 µg/mL
C=C(C)[C@H]1Cc2c(ccc3c2O[C@@H]2COc4cc(OC)c(OC)cc4[C@@H]2C3=O)O1 [ROTENONE],MIC90,[2],> 64 µg/mL
